Compound activity from PubChem BioAssay.
The list is not random: actives were taken first. Their share in the collection is about 2.8%.
E-sel inducer: E-selectin induction on HUVECs. P16581. HUVEC E-selectin immunofluorescence imaging; normalized: neutral wells 0, TNF-alpha wells 100. activation, % at 7.58 µM. 0.37% of 260,000 active;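 active = mean E-selectin-positive cell signal at least 10% of the positive control, reached in at least 60% of replicates, without over 20% cell loss; inconclusive = no rule given, readout overlaps actives, possibly toxicity-flagged; inactive = the rest, including those meeting only one limit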
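System: HUVEC, human umbilical vein endothelial cells; quantity: 3,000 cells/well; buffer or medium: EGM-2 medium, gelatin-coated wells; dosing: single-point compound dose; detection: immunofluorescence imaging; evaluation: % PE-positive cells; benchmarks: TNF-alpha, DMSO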
DENV2 CPE: DENV2-induced cell death inhibition. CPE inhibition, % at 9.99 µM. AID 651640. 1.7% of 350,000 active. DENV2-infected cells, cytopathic effect rescue, plate reader; in the data active = CPE inhibition above about 20%, passing the limit was not always enough; inconclusive = no clear call, values can overlap the other calls; tested in BHK-21 cells;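 note: 0% = median of neutral control wells and 100% = median of positive control wells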
SIRT5 inh: inhibitors of human sirtuin-5 desuccinylase; Q9NXA8; Purified SirT5, succinyl-peptide AMC, trypsin-coupled fluorescence; inhibition, % at 15 µM; 1.1% of 330,000 active; AID 652115; in the data active = inhibition above about 15%; inconclusive = no clear call, values can overlap the other calls
Target sequence (Q9NXA8 whole entry, looked up): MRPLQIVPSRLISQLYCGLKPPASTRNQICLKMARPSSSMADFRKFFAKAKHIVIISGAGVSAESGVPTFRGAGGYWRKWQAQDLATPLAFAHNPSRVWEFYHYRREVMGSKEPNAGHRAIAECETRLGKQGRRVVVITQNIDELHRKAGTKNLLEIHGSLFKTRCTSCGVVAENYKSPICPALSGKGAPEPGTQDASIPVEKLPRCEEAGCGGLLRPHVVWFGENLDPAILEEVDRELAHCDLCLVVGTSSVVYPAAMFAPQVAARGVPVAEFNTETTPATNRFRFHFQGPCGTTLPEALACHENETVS
* = called active by the depositor; ? = inconclusive; / = not tested or not shown.

SMILES	E-sel inducer	DENV2 CPE	SIRT5 inh
O=C(N[C@@H]1CC[C@H](CCn2cc(C3(O)CCCC3)nn2)O[C@@H]1CO)C1CCCC1	0	4	12
O=C(Nc1cccc(F)c1)N1CC(=O)N2[C@H](C1)[C@H](c1ccc(-c3ccccc3)cc1)[C@@H]2CO	0	10	0
C[C@@H]1CN([C@@H](C)CO)C(=O)c2cc(NC(=O)C3CC3)ccc2O[C@H]1CN(C)Cc1ccc(-c2ccccc2)cc1	0	-1	13
CN(C)c1ccc2c(c1)[C@@H]1C[C@@H](CC(=O)NCc3ccccc3)O[C@H](CO)[C@@H]1O2	0	3	20*
Cc1cc(C2C(=O)c3ccccc3C2=O)c(C)c(C)c1C	0	12	19*
O=C(NC1CCCC1)N1CC(=O)N2[C@H](CO)[C@@H](c3ccc(-c4cccnc4)cc3)[C@@H]2C1	0	6	1
CC(C)NC(=O)N(C)C[C@H]1Oc2ncc(-c3cncnc3)cc2C(=O)N([C@@H](C)CO)C[C@@H]1C	0	-4	-3
CC(C)NC(=O)N(C)C[C@@H]1Oc2ncc(-c3ccccc3F)cc2C(=O)N([C@H](C)CO)C[C@@H]1C	0	-1	-2
COc1cccc(CN2CCC(C(=O)N3CCN(Cc4ccc5c(c4)OCO5)CC3)CC2)c1	0	5	17*
O=C([C@@H]1[C@@H](CO)[C@@H]2Cn3c(cccc3=O)[C@H]1N2CC1CCCC1)N1CCCCC1	0	2	-3
CCOC(=O)C1(CC2CC2)CCN(Cc2cn[nH]c2-c2cccc(F)c2)CC1	/	/	17*
C[C@@H]1CCCCO[C@H](CN(C)C(=O)c2ccccc2)[C@H](C)CN([C@@H](C)CO)C(=O)c2cc(NC(=O)CCCCCC(=O)Nc3ccccc3N)ccc2O1	/	20*	2
CO[C@@H]1CN(C)C(=O)c2cc(NC(=O)C3CC3)ccc2OC[C@H](C)N(C(C)=O)C[C@H]1C	0	5	-4
COc1cccc(C2=CC(=O)C[C@H](c3ccc(F)cc3)C2)c1	1	/	/
Cc1ccc(S(=O)(=O)N(C)C[C@H]2Oc3ncc(-c4ccccc4)cc3C(=O)N([C@@H](C)CO)C[C@H]2C)cc1	1	-2	0
C[C@H]1CN([C@@H](C)CO)C(=O)c2cc(C3=CCCC3)cnc2O[C@H]1CN(C)C	0	0	5
COc1ccc(CN(CCN2CCOCC2)C(=O)c2c(F)cccc2F)cc1OC	/	2	17*
O=C(C[C@@H]1C[C@H]2c3cc(NS(=O)(=O)c4ccc(F)cc4)ccc3O[C@H]2[C@@H](CO)O1)NCCc1ccccc1	-1	?	1
O=C(NC(=S)Nc1ccc(N2CCOCC2)c(Cl)c1)c1cccs1	/	/	1
COC(=O)C1=C(C)N(Cc2ccc(Cl)cc2)C(=S)NC1c1ccc(F)cc1 (centres undefined)	0	10	-1
O=C(N[C@@H]1CC[C@H](CCNC(=O)C2CC2)O[C@@H]1CO)c1ccccn1	0	1	-3
CCN(Cc1ccc(OC)c(COC)c1)CC1CCCN(CCc2cccc(F)c2)C1 (centres undefined)	/	14	-1
CCc1ccc2cc(C)cc(C)c2n1	0	34*	-1
C[C@@H]1CN([C@@H](C)CO)C(=O)c2cc(N(C)C)ccc2O[C@@H]1CN(C)C(=O)Nc1cccc2ccccc12	39*	-3	-2
C[C@H](CO)N1C[C@H](C)[C@@H](CN(C)Cc2ccc(Cl)c(Cl)c2)OCCCC[C@H](C)Oc2ccc(NC(=O)CCC(F)(F)F)cc2C1=O	0	-2	0
SMILES	E-sel inducer	DENV2 CPE	SIRT5 inh
Cc1cccc(-c2ccc([C@H]3[C@H](CO)N4CCCCN(C(=O)c5ccncc5)C[C@@H]34)cc2)c1	0	-4	/
O=C1NC[C@@H](CCCCN2C[C@H](Cc3ccc(O)cc3)N(CC3CCCCC3)C(=O)C2=O)N(CCC2CCCCC2)C1=O	/	59*	1
COc1ccccc1-c1nnc(NC(=O)c2ccc(S(=O)(=O)N3CCCC3)cc2)o1	0	3	-3
OC(c1ccccc1)C(NCc1ccccc1)c1ccccc1 (centres undefined)	/	21*	-2
O=C(Cn1nnc2ccccc21)OCc1ccccc1	1	12	-2
C[C@@H]1CN([C@@H](C)CO)C(=O)c2cccc(NS(=O)(=O)c3ccc(F)cc3)c2O[C@@H]1CN(C)C(=O)Nc1cccc2ccccc12	0	3	3
N#C[C@H]1[C@@H](c2ccccc2C2=CCCCC2)[C@H](CO)N1C(=O)CN1CCOCC1	0	43*	-1
COc1ccc2c3c([nH]c2c1)[C@@H](CO)N(Cc1nccs1)CC31CN(C(=O)C2CCC2)C1	0	0	1
CN(C)CCCNC(=O)C[C@@H]1CC[C@H](NS(=O)(=O)c2ccccc2)[C@H](CO)O1	0	-3	5
Cc1ccc(S(=O)(=O)N(C)C[C@H]2Oc3ccc(NC(=O)CCN4CCOCC4)cc3C(=O)N([C@H](C)CO)C[C@@H]2C)cc1	0	-6	-2
CC(C)CCNC(=O)c1cn(C)c2ccc(S(=O)(=O)N3CCCC3)cc2c1=O	37*	-2	-2
C[C@@H]1CN([C@@H](C)CO)C(=O)c2cc(NC(=O)CCCN(C)C)ccc2O[C@@H](C)CCCCO[C@@H]1CN(C)C(=O)Cc1ccccc1	0	64*	-2
O=C(Cn1cnc2c(OCc3ccccc3)ncnc21)NCC1CCCO1 (centres undefined)	0	3	-2
O=C(NCCc1c[nH]c2ccccc12)/C(=C/c1ccco1)NC(=O)c1ccco1	-1	-5	6
C[C@@H](C(=O)NCCc1ccccc1)N1C(=O)N2CCc3c([nH]c4ccccc34)[C@@]2(C)C1=O	/	37*	-1
CN(C1CCCC1)C1CCN(C(=O)CNC(=O)/C=C/c2ccc(F)cc2)CC1	0	-9	-2
Cc1ccc(S(=O)(=O)Nc2ccc3c(c2)C(=O)N([C@@H](C)CO)C[C@H](C)[C@H](CN(C)C(=O)Nc2ccc(C(F)(F)F)cc2)OCCCC[C@H](C)O3)cc1	0	-4	/
